This note sets out measurements from ChEMBL document CHEMBL4118142, “Novel amidrazone derivatives: Design, synthesis and activity evaluation” (Bioorg Med Chem, 2018).

pIC50: −log10 of the molar value. Activity calls are given as the source filed them. The rule behind the calls is not given here.

A short description of data set [1]: Cytotoxicity against rat articular chondrocytes assessed as decrease in cell viability at 1.563 to 25 uM after 24 hrs by MTT assay. The method, boiled down:
(§1)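 Primary rat articular chondrocytes were seeded at 5 × 10^3 cells/well and incubated 24 h in DMEM with 10% FBS. They were then exposed to compound for 24 h. MTT (5 mg/mL stock) was added for 4 h at 37 °C, formazan was dissolved in DMSO, and OD was read at 492 nm against a cell-free blank. Run in triplicate, three independent experiments, means ± SE.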

For data set [2], the target named is T1, Acid-sensing ion channel 1 (Rattus norvegicus) (UniProt P55926).
T1 sequence (whole entry): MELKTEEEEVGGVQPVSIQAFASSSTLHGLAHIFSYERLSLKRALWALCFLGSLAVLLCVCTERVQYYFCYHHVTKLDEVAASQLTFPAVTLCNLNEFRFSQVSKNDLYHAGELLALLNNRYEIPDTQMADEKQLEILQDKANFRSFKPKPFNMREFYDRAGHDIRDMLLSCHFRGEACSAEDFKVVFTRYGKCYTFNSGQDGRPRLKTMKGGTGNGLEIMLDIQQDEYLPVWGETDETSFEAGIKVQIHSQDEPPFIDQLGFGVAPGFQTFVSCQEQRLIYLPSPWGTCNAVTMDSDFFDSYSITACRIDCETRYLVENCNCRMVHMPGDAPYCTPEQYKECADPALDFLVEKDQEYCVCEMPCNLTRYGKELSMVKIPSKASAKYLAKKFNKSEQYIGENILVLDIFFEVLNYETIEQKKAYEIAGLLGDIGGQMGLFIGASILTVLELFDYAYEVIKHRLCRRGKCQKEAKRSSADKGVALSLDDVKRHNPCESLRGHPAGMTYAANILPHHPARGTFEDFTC
Briefly: Inhibition of acid-induced ASIC1a protein expression in rat articular chondrocytes at 1.563 to 25 uM pretreated for 24 hrs followed by acid medium stimulation at pH 6 for 3 hrs by Western blot analysis. The data set is classed as cell-based. The method in brief: (§2)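 Primary rat articular chondrocytes in DMEM/10% FBS at 37 °C, 5% CO2 were pretreated with compound for 24 h, then stimulated with acidic medium (pH 6.0) for 3 h. Cells kept at pH 7.4 served as control. Cells were PBS-washed and lysed, and ASIC1a was measured by Western blot with β-actin as internal control. Mean ± SD of three independent experiments.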

For data set [3], the target named is T1, Acid-sensing ion channel 1 (Rattus norvegicus). Kind of data set: Inhibition of ASIC1a in rat articular chondrocytes assessed as decrease in acid-induced intracellular calcium level at 25 uM pretreated with compound followed by acid medium stimulation in presence of voltage gated calcium channel inhibitor nimodipine after 24 hrs by Fluo-3AM dye based laser scanning confocal microscopy relative to control. The data set is classed as cell-based. The method, boiled down: (§3)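 Primary rat articular chondrocytes (1 × 10^5 cells) were grown 24 h, then loaded with 10 μM Fluo-3-AM plus 0.02% Pluronic F-127 for 30 min at 37 °C and washed. Nimodipine (5 μM) was present in the extracellular fluid. Cells were perfused with D-Hank's containing compound, then with Hank's solution at pH 6.0. Confocal fluorescence (ex 488, em 525 nm) was imaged up to 5 min. Result reported as % inhibition of Ca2+ fluorescence intensity.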

The target of data set [4] is T2, Acid-sensing ion channel 1 (Rattus norvegicus, UniProt P55926).
T2 sequence (P55926 whole entry): T1 sequence (whole entry)
Kind of data set: Inhibition of ASIC1 in Sprague-Dawley rat articular chondrocytes assessed as decrease in acid-induced intracellular calcium level by Fluo-3AM dye based laser scanning confocal microscopy. The data set is classed as cell-based. The method, boiled down:
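Primary rat articular chondrocytes were seeded at 1 × 10^5 cells and used after 24 h. Cells were loaded with 10 µM Fluo-3-AM plus 0.02% Pluronic F-127 for 30 min at 37 °C, washed, and kept with 5 µM nimodipine in the extracellular fluid. They were perfused with D-Hank's, then compound, then pH 6.0 Hank's. Confocal readout at ex 488/em 525 nm over 5 min gave the fluorescence-intensity inhibition rate.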

For data set [5], the target named is T2, Acid-sensing ion channel 1. Kind of data set: Inhibition of ASIC1a in rat dorsal root ganglion neurons assessed as reduction in peak current preincubated for 120 secs followed by acid medium stimulation at pH 5.5 for 3 secs by automated patch clamp electrophysiology assay.
Data set [6] in a line: Cytotoxicity against rat articular chondrocytes assessed as decrease in cell viability at 3.125 to 25 uM after 24 hrs by MTT assay. The method in brief: as §1
For data set [7], the target named is T1, Acid-sensing ion channel 1 (Rattus norvegicus). Kind of data set: Inhibition of acid-induced ASIC1a protein expression in rat articular chondrocytes at 3.125 to 50 uM pretreated for 24 hrs followed by acid medium stimulation at pH 6 for 3 hrs by Western blot analysis. It counts as cell-based. The method, boiled down:
as §2

The nature of data set [8]: Cytotoxicity against rat articular chondrocytes assessed as decrease in cell viability at 50 uM after 24 hrs by MTT assay. The method in brief: as §1
For data set [9], the target named is T1, Acid-sensing ion channel 1 (Rattus norvegicus). Briefly: Inhibition of ASIC1a in rat articular chondrocytes assessed as decrease in acid-induced intracellular calcium level at 50 uM pretreated with compound followed by acid medium stimulation in presence of voltage gated calcium channel inhibitor nimodipine after 24 hrs by Fluo-3AM dye based laser scanning confocal microscopy relative to control. The data set is classed as cell-based. The method in brief: as §3

`N=C(NN)c1ccc2cc(/C=C/c3cccc(Cl)c3)ccc2c1`: in [1], the Activity result was “Non-Toxic”. For the same molecule, the “inhibition of ASIC1a protein expression (active/not active)” value (shortened to “inhibition … (active/not active)”) in [2] is “Active”. For the same molecule, in data set [3], the inhibition is 59.5%.

`N=C(NN)c1ccc2cc(/C=C/c3ccccc3)ccc2c1`: in data set [1], the Activity result is given as “Non-Toxic”. Besides, the “inhibition … (active/not active)” value in [2] is “Active”. Further, the inhibition in [3] was 33.4%.

Turning to `N=C(NN)c1ccc2cc(/C=C/c3ccccc3F)ccc2c1`, the Activity entry in data set [1] is reported as “Non-Toxic”. Also, the “inhibition … (active/not active)” value in data set [2] was “Active”. Moreover, the inhibition in [3] was 52.1%.

As to `N=C(NN)c1ccc2cc(/C=C/c3ccc(F)cc3)ccc2c1`, the Activity entry in [1] is reported as “Non-Toxic”. In [2], the “inhibition … (active/not active)” value is “inactive”.

With `N=C(N)NC(=O)c1nc(Cl)c(N)nc1N` [AMILORIDE], in data set [4], the pIC50 was 4.52.

On to `N=C(NN)c1ccc2cc(/C=C/c3cccc(F)c3)ccc2c1`, for which the Activity entry in data set [1] was “Non-Toxic”. The “inhibition … (active/not active)” value in [2] was “Active”.

Turning to `CC(C)C1c2cc(C3CC3c3ccc4cc(C(=N)N)ccc4c3)ccc2CCN1C` (centres undefined), the pIC50 in [5] is 5.70.

For `COc1ccc(/C=C/c2ccc3cc(C(=N)NN)ccc3c2)cc1`, the Activity entry in [6] was “Non-Toxic”. The inhibition result in data set [7] was “Active”. The inhibition in data set [3] is 68.9%.

As to `Cc1ccc(/C=C/c2ccc3cc(C(=N)NN)ccc3c2)cc1`, in [8], the Activity entry is listed as “Toxic”. In addition, in [7], the inhibition result was “Active”. For the same molecule, in [9], the inhibition worked out at 63.2%.

`N=C(NN)c1ccc2cc(/C=C/c3ccc(Cl)cc3)ccc2c1`: the Activity entry in [6] is on record as “Non-Toxic”. Also, in [7], the inhibition entry was “Active”. Further, in data set [9], the inhibition was 20.8%.
